From ChEMBL document CHEMBL1134485, “Diguanidino and "reversed" diamidino 2,5-diarylfurans as antimicrobial agents” (2001)
≈ marks a conversion by molar mass, not a printed value.

Experiments:
Nucleic Acid [1] = system: Nucleic Acid
Aspergillus fumigatus [2] = assay: Antimicrobial activity against Aspergillus fumigatus (MIC); format: functional
Nucleic Acid [3] = system: Nucleic Acid; remark: listed apart in the source
Candida albicans = assay: In vitro minimum inhibitory concentration against Candida albicans.; format: functional
Aspergillus fumigatus [4] = assay: In vitro minimum fungicidal concentration required to inhibit Aspergillus fumigatus(MFC); format: functional
How it was run: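 Mould MFC: 100 µL aliquots from macrodilution tubes (RPMI 1640/MOPS pH 7.0, 0.5 × 10³ to 2.5 × 10³ CFU/mL conidial inoculum, 30 °C, 48-72 h, drug 100 to 0.09 µg/mL) showing complete growth inhibition plated on Sabouraud agar; MFC taken as lowest drug concentration giving three or fewer colonies.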

[5] = system: Mycobacterium tuberculosis; assay: In vitro minimum inhibitory concentration required to inhibit Mycobacterium tuberculosis; format: functional
How it was run: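 M. tuberculosis H37Rv grown in BACTEC 12B medium; fluorometric broth microdilution (Microplate Alamar Blue Assay). […] MIC = lowest concentration reducing relative fluorescence units by ≥90% relative to control culture. Testing done by TAACF.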

| SMILES | ΔTm (Nucleic Acid [1]) | MIC (Aspergillus fumigatus [2]) | ΔTm (Nucleic Acid [3]) | MIC (Candida albicans) | MFC (Aspergillus fumigatus [4]) | MIC [5] |
| --- | --- | --- | --- | --- | --- | --- |
| CC(=N)Nc1ccc(-c2ccc(-c3ccc(NC(C)=N)cc3)o2)cc1 | 15.9 | 100 µg/mL (≈ 301 µM) | 6 | > 100 µg/mL | > 100 µg/mL | – |
| N=C(Nc1ccc(-c2ccc(-c3ccc(NC(=N)c4ccccn4)cc3)o2)cc1)c1ccccn1 | 19.6 | – | 7.5 | – | – | 1.56 µg/mL (≈ 3.4 µM) |
